The record followed here is ChEMBL document CHEMBL4000247, “Carbonic anhydrases activation with 3-amino-1H-1,2,4-triazole-1-carboxamides: Discovery of subnanomolar isoform II activators” (Bioorg Med Chem, 2017).

The target of experiment [1] is Carbonic anhydrase 1 (Homo sapiens) (UniProt P00915). The experiment in a line: Activation of recombinant human carbonic anhydrase 1 incubated for 15 mins prior to testing by stopped flow CO2 hydrase assay. An outline of the steps: (§1)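 CO2 hydration followed 5–10 s in stopped-flow instrument; phenol red 0.2 mM read at 557 nm; 10 mM HEPES pH 7.4, 0.1 M NaClO4 for ionic strength; saturated CO2 solutions in water at 25°C as substrate. Activator stocks 10 mM in assay buffer, diluted down to 0.01 nM; enzyme and activator preincubated 15 min at room temperature. Activation constant from competitive steady-state equation.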
Carbonic anhydrase 1 (Homo sapiens), sequence (P00915 2-261 limits assumed): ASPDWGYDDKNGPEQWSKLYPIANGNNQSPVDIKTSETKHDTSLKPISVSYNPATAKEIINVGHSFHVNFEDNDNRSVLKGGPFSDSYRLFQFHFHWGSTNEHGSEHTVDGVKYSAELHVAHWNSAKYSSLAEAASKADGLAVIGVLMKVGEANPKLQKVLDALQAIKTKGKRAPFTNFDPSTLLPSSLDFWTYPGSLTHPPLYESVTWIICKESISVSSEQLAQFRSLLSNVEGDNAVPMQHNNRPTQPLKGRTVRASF

Experiment [2] deals with Carbonic anhydrase 2 (Homo sapiens) (UniProt P00918). The experiment in a line: Activation of recombinant human carbonic anhydrase 2 incubated for 15 mins prior to testing by stopped flow CO2 hydrase assay. In short, it runs like this:
as §1

With `Nc1ncn(C(=O)Nc2ccc(Cc3ccc(NC(=O)n4cnc(N)n4)cc3)cc2)n1`, the KA in experiment [1] is 0.94 nM; in experiment [2] it was 0.05 nM.

On to `Nc1ncn(C(=O)NCCCCCCCCCCCCNC(=O)n2cnc(N)n2)n1`, for which the values for the KA in experiment [1] and in experiment [2] were 982 nM and 79 nM, respectively.

`Nc1ncn(C(=O)NCCCCNC(=O)n2cnc(N)n2)n1`: the values for the KA in experiment [1] and in experiment [2] were 74 nM and 91 nM, respectively.

Turning to `O=C(O)c1ncn(C(=O)NCCCCCCNC(=O)n2cnc(C(=O)O)n2)n1`, the KA came to 13.7 nM in experiment [1] and 6700 nM in experiment [2].

As to `CCCCNC(=O)n1cnc(N)n1`, the results for the KA in experiment [1] and in experiment [2] were 6.1 nM and 1.7 nM, respectively.

As for `CCCCCCNC(=O)n1cnc(N)n1`, the KA in experiment [1] was 123 nM; in experiment [2], 345 nM.

Take `Nc1ncn(C(=O)Nc2ccc(NC(=O)n3cnc(N)n3)cc2)n1`: the KA in experiment [1] stood at 65 nM; in experiment [2], 0.12 nM.

Turning to `CC1(C)CC(NC(=O)n2cnc(N)n2)CC(C)(CNC(=O)n2cnc(N)n2)C1` (stereo not drawn), the values for the KA in experiment [1] and in experiment [2] were 993 nM and 1570 nM, respectively.

For the compound `Nc1ncn(C(=O)NCCCCCCNC(=O)n2cnc(N)n2)n1`, the KA in experiment [1] is 42 nM; in experiment [2] it was 14.6 nM.

With `Nc1ncn(C(=O)Nc2ccc(-c3ccc(NC(=O)n4cnc(N)n4)cc3)cc2)n1`, the values for the KA in experiment [1] and in experiment [2] were 0.81 nM and 14.1 nM, respectively.

With `CCCCCCCCCCCCCCCCCCNC(=O)n1cnc(N)n1`, the KA in experiment [1] worked out at 987 nM; in experiment [2] it was 1680 nM.

Consider `COc1cc(-c2ccc(NC(=O)n3cnc(N)n3)c(OC)c2)ccc1NC(=O)n1cnc(N)n1`, for which the KA amounted to 637 nM in experiment [1] and 1680 nM in experiment [2].

As to `Nc1ncn(C(=O)NCCCCCCCCNC(=O)n2cnc(N)n2)n1`, the KA in experiment [1] was 11.1 nM; in experiment [2] it was 65 nM.

Take `Cc1ccc(NC(=O)n2cnc(N)n2)cc1NC(=O)n1cnc(N)n1`: the figures for the KA in experiment [1] and in experiment [2] were 4.2 nM and 826 nM, respectively.
